“And” between values parts separate entries of the source, which are not always exact repeats. Identical values can stand only once.
Assays:
Canis familiaris [1] = experiment: Effective dose administered intravenously to elicit Antiarrhythmic efficacy in anesthetized dogs was reported; Number of animals effective at that dose is 1.; format: functional, Canis lupus familiaris, Heart
In short: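 Dogs are anesthetized and the chest reopened. Stimulating and recording electrodes go on the myocardium. Reproducible PES-induced sustained VT or VF is confirmed first; SVT is ended by burst pacing and VF by DC countershock. Compound is given iv in 0.9% saline and inducibility retested. A dose counts as effective when SVT/VF cannot be reinduced in two of three animals.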

Canis familiaris [2] = organism: Canis familiaris; experiment: In vitro electrophysiological evaluation in canine cardiac ventricular muscle reported as maximum % change for functional refractory period (FRP) at 0.1-100 uM concentration range; concentration at which it occurred is 100.; set-up: species or system Canis lupus familiaris, Muscle tissue
Canis familiaris [3] = organism: Canis familiaris; experiment: In vitro electrophysiological evaluation in canine cardiac ventricular muscle reported as % change for the functional refractory period (FRP) at 10 uM at concentration range of 0.1-100 uM; set-up: species or system Canis lupus familiaris, Muscle tissue
In short: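 Canine right ventricle and papillary muscle strips in oxygenated Tyrode's solution, fitted with stimulating and recording electrodes. The extra-stimulus conduction-interval method was adapted for in vitro use. FRP and CT were read from a conduction-interval curve before and after various compound concentrations, and expressed as percent change from control. Compounds were taken from 10 mM deionized-water stock into Tyrode's. Each strip was used once as its own control.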

Canis familiaris [4] = organism: Canis familiaris; experiment: In vitro electrophysiological evaluation in canine cardiac ventricular muscle reported as % change for conduction time(CT) at 10 uM at 0.1-100 uM concentration range; Minimal (<10% decrease or increase in […]).; format: functional, Canis lupus familiaris, Muscle tissue
In short: (§1)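 Canine right ventricular/papillary muscle strips in oxygenated Tyrode's, extracellular extra-stimulus conduction-interval method. FRP and CT are read from conduction-interval curves before and during rising concentrations. Compound is a 10 mM aqueous stock diluted into Tyrode's. Each strip is used once as its own control. Readouts are percent change from control at 10 μM, plus the maximum change with its concentration.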

Canis familiaris [5] = organism: Canis familiaris; experiment: (§2) In vitro electrophysiological evaluation in canine cardiac occurred is 100.; format: functional; conditions: Canis lupus familiaris; Heart
Canis familiaris [6] = organism: Canis familiaris; experiment: In vitro electrophysiological evaluation in canine cardiac ventricular muscle reported as maximum % change for conduction time(CT) at 0.1-100 uM concentration range; Minimal (<10% decrease or increase in […]).; format: functional, Canis lupus familiaris, Muscle tissue; in short: as §1
Canis familiaris [7] = organism: Canis familiaris; experiment: In vitro electrophysiological evaluation in canine cardiac Purkinje fibres reported as percent change Vmax at 10 uM at concentration range of 0.1-100 uM; Minimal (<10% decrease or increase in Vmax).; format: functional, organism-based; conditions: Canis lupus familiaris, Purkinje fiber
In short: (§3)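 Canine cardiac Purkinje fibres, intracellular microelectrode recording, paced at a basic cycle length of 1 s. APD95 and Vmax read simultaneously. Compound: 10 mM stock in deionized water, diluted into Tyrode's solution, tested over the stated concentration range. Each fibre used once as its own control. Result is % change from control, given at 10 µM or as the maximum with its concentration. M = <10% decrease or an increase in Vmax.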

Canis familiaris [8] = organism: Canis familiaris; experiment: In vitro electrophysiological evaluation in canine cardiac Purkinje fibres reported as percent change Vmax at 10 uM at concentration range of 1-30 uM; Minimal (<10% decrease or increase in Vmax).; format: functional; conditions: Canis lupus familiaris, Purkinje fiber
Canis familiaris [9] = organism: Canis familiaris; experiment: as §2; format: functional; conditions: Canis lupus familiaris; Heart; remark: listed apart in the source
Canis familiaris [10] = organism: Canis familiaris; experiment: as §2; format: functional; conditions: Canis lupus familiaris; Heart; remark: listed apart in the source
Canis familiaris [11] = organism: Canis familiaris; experiment: In vitro electrophysiological evaluation in canine cardiac Purkinje fibres reported as percent change Vmax at 10 uM at concentration range of 5-100 uM; Minimal (<10% decrease or increase in Vmax).; format: functional; conditions: Canis lupus familiaris, Purkinje fiber
Canis familiaris [12] = organism: Canis familiaris; experiment: In vitro electrophysiological evaluation in canine cardiac Purkinje fibres reported as maximum percent change Vmax concentration range of 0.1-100 uM; Minimal (<10% decrease or increase in Vmax).; format: functional; conditions: Canis lupus familiaris; Purkinje fiber; in short: as §3
Canis familiaris [13] = organism: Canis familiaris; experiment: (§4) In vitro electrophysiological activity in canine cardiac occurred is 100.; format: functional, Canis lupus familiaris, Heart
Canis familiaris [14] = organism: Canis familiaris; experiment: as §4; format: functional, Canis lupus familiaris, Heart; remark: listed apart in the source
Canis familiaris [15] = organism: Canis familiaris; experiment: In vitro electrophysiological evaluation in canine cardiac Purkinje fibres reported as % change for action potential duration at 10 uM at 1-30 uM concentration range; format: functional, Canis lupus familiaris, Purkinje fiber
In short: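 Canine cardiac Purkinje fibers, intracellular recording, paced at a basic cycle length of 1 s. APD95 and Vmax are recorded together across cumulative concentrations. Compound is a 10 mM aqueous stock diluted into Tyrode's solution. Each fiber is used once as its own control. Readouts are percent change from control at 10 μM, and the maximum change with the concentration where it occurred.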

Canis familiaris [16] = organism: Canis familiaris; experiment: In vitro electrophysiological evaluation in canine cardiac Purkinje fibres reported as % change for action potential duration at a concentration of 10 uM; format: functional, Canis lupus familiaris, Purkinje fiber; in short: as §3
Canis familiaris [17] = organism: Canis familiaris; experiment: as §4; format: functional, Canis lupus familiaris, Heart; remark: listed apart in the source
Canis familiaris [18] = organism: Canis familiaris; experiment: as §4; format: functional, Canis lupus familiaris, Heart; remark: listed apart in the source

## CCN(CC)CC(=O)Nc1c(C)cccc1C [LIDOCAINE]
Canis familiaris [1]
  Effective dose: 3 mg/kg
Canis familiaris [2]
  FRP: 23% and 8% and 18%
Canis familiaris [3]
  FRP: 6% and 4% and 2%
Canis familiaris [4]
  CT: <10%
Canis familiaris [5]
  Vmax: -10%
Canis familiaris [6]
  CT: <10%
Canis familiaris [7]
  Vmax: < 10%
Canis familiaris [8]
  Vmax: < 10%
Canis familiaris [9]
  Vmax: -42%
Canis familiaris [10]
  Vmax: -11%
Canis familiaris [11]
  Vmax: < 10%
Canis familiaris [12]
  Vmax: < 10%
Canis familiaris [13]
  APD95: -48%
Canis familiaris [14]
  APD95: -43%
Canis familiaris [15]
  APD95: -30%
Canis familiaris [16]
  APD95: -23%
Canis familiaris [17]
  APD95: -43%
Canis familiaris [18]
  APD95: -33%
